The RNAGym collection of RNA variant scans (doi:10.1038/s41586-018-0170-7)

B1: tRNA (parent)
chain: GUUCCGUUGGCGUAAUGGUAACGCGUCUCCCUCCUAAGGAGAAGACUGCGGGUUCGAGUCCCGUACGGAACG

Variants of: B1
Experiment: yeast fitness, log relative to wild type (ln ratio); higher = fitter; tRNA-Arg(CCU), competitive growth, 37 C, 1 M NaCl
Method in brief: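 Genotype fitness is expressed as the natural log of its generations over those of the wild type. Each pool of the tRNA-Arg(CCU) variant library, carried on a HIS3 centromeric plasmid in BY4742 lacking the chromosomal gene, came from one of two independent transformations and grew 4 generations in SC-HIS at 30 °C before ~6.5 generations (~26.5 h) in SC-HIS 1M NaCl at 37 °C. Generation numbers used OD-scaled log2 output/input frequencies from 125 bp paired-end Illumina sequencing, combined across replicates by inverse-variance weighting.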

| Variant | yeast fitness (ln) |
| --- | --- |
| G1A C27U C46U C66A A69G C71U | -0.168 |
| G1A C27U A43C A69G | -0.138 |
| G1A A43C C46U C66A C71U | -0.139 |
| G1A C27U A43C C46U A69G A70G C71U | -0.336 |
| G1A C66U A69G A70U C71U | -0.364 |
| G1A C27U A69G A70G C71U | -0.322 |
| G1A G6A A43C C66U A69G A70U C71U | -0.402 |
| G1A C27U A43C C66A A70G | -0.173 |
| G1A C27U A43C C66A A70U | -0.136 |
| G1A A43C C46U C66U A69G A70G C71U | -0.263 |
| G1A A43C C46U C71U | -0.00436 |
| G1A G6A A43C C46U C66U A70G C71U | -0.338 |
| G1A A43C C46U C66U C71U | -0.247 |
| G1A G6A C27U A43C C46U | -0.233 |
| G1A A43C C46U A69G A70G | -0.104 |
| G1A A43C C46U A69G A70U | -0.0688 |
| G1A C66U A70G | -0.107 |
| G1A C66U A70U | -0.105 |
| G1A G6A A43C C46U C71U | -0.145 |
| G1A C66U A69G C71U | -0.515 |
| G1A C46U A69G A70G C71U | -0.0298 |
| G1A C46U A70G C71U | -0.0168 |
| G1A C27U C46U A69G C71U | -0.047 |
| G1A A43C C46U C66U A70U C71U | -0.323 |

| Variant | yeast fitness (ln) |
| --- | --- |
| G1A C46U A70U C71U | -0.0276 |
| G1A G6A A43C C46U C66U A70U C71U | -0.331 |
| G1A G6A A43C C46U C66A A69G A70G C71U | -0.261 |
| G1A C46U A69G | -0.238 |
| G1A A43C C46U C66A A69G C71U | -0.216 |
| G1A G6A A43C C66U A70U C71U | -0.405 |
| G1A C27U A70G | -0.163 |
| G1A C27U A70U | -0.112 |
| G1A C27U A43C C46U A70U C71U | -0.29 |
| G1A G6A A69G A70U | -0.166 |
| G1A G6A A69G A70G | -0.104 |
| G1A C27U A43C C46U C66A A69G A70U | -0.352 |
| G1A C27U A43C C46U C66A A69G A70G | -0.189 |
| G1A G6A A43C C46U A69G A70G C71U | -0.252 |
| G1A C27U A43C C66U A70U C71U | -0.51 |
| G1A A43C C46U C66A A69G A70U C71U | -0.36 |
| G1A C27U C46U C66A A70U C71U | -0.208 |
| G1A A43C C66A A70G | -0.19 |
| G1A A43C C66A A70U | -0.129 |
| G1A C27U C46U A70U C71U | -0.178 |
| G1A A43C C46U C66A A69G A70G C71U | -0.191 |
| G1A C27U A43C C66A A69G A70U C71U | -0.431 |
| G1A C66A A70U C71U | -0.144 |
| G1A C27U A43C C46U A69G A70U C71U | -0.366 |

| Variant | yeast fitness (ln) |
| --- | --- |
| G1A G6A A69G A70G C71U | -0.178 |
| G1A C27U A43C C66U A69G A70U C71U | -0.505 |
| G1A C27U A43C C46U C66U A69G A70G C71U | -0.347 |
| G1A C27U C46U C66U A69G A70G C71U | -0.255 |
| G1A C66A A69G A70G C71U | -0.158 |
| G1A C27U C66A A70U | -0.132 |
| G1A C27U C66A A70G | -0.212 |
| G1A C27U C66U A69G A70G C71U | -0.361 |
| G1A G6A C27U A43C A69G A70U C71U | -0.684 |
| G1A A43C A69G C71U | -0.0687 |
| G1A C46U A69G A70G | -0.127 |
| G1A C46U A69G A70U | -0.0206 |
| G1A C66A | 0.0139 |
| G1A C66U | -0.0546 |
| G1A A43C C46U A70G | -0.166 |
| G1A A43C C46U A70U | -0.0611 |
| G1A C27U C66U A69G A70U | -0.295 |
| G1A C27U C66U A69G A70G | -0.211 |
| G1A A43C C46U C66A A70G C71U | -0.191 |
| G1A C46U C66U A69G A70G C71U | -0.158 |
| G1A C46U | -0.0224 |
| G1A C27U A69G | -0.295 |
| G1A C27U C46U C66A | -0.151 |
| G1A C27U C46U C66U | -0.215 |

| Variant | yeast fitness (ln) |
| --- | --- |
| G1A G6A A43C C46U A70U C71U | -0.191 |
| G1A C27U A43C A70U C71U | -0.269 |
| G1A C71U | -0.0163 |
| G1A C27U C71U | -0.0389 |
| G1A G6A A43C C46U A70G C71U | -0.214 |
| G1A A43C C46U C66A A70U C71U | -0.189 |
| G1A C27U C46U C66A A70G | -0.213 |
| G1A C27U C46U C66A A70U | -0.182 |
| G1A C27U C46U C66A C71U | -0.148 |
| G1A G6A A43C C46U C66U A70G | -0.194 |
| G1A G6A A43C C46U C66U A70U | -0.24 |
| G1A A43C C46U A70G C71U | -0.032 |
| G1A G6A A43C A69G A70G C71U | -0.248 |
| G1A C27U C66U A69G A70U C71U | -0.364 |
| G1A A43C C46U A69G A70G C71U | -0.13 |
| G1A G6A C27U A43C A69G A70G | -0.0719 |
| G1A A43C C46U C66U | -0.151 |
| G1A C27U A43C A69G C71U | -0.318 |
| G1A C66U A70U C71U | -0.212 |
| G1A G6A A43C A69G A70G | -0.301 |
| G1A G6A A43C A69G A70U | -0.224 |
| G1A C46U C66U C71U | -0.0203 |
| G1A C27U A43C A70G C71U | -0.426 |
| G1A G6A A69G A70U C71U | -0.247 |

| Variant | yeast fitness (ln) |
| --- | --- |
| G1A C27U C46U A70G C71U | -0.0653 |
| G1A | -0.0233 |
| G1A A43C C46U A69G A70U C71U | -0.33 |
| G1A C27U A43C C46U A70G C71U | -0.153 |
| G1A C27U A43C A70U | -0.329 |
| G1A C27U A43C A70G | -0.173 |
| G1A C27U C46U C66U A70G C71U | -0.223 |
| G1A A43C C46U A70U C71U | -0.116 |
| G1A C27U A43C C66A A69G A70G C71U | -0.427 |
| G1A C46U C66U A69G A70G | -0.134 |
| G1A C46U C66U A69G A70U | -0.162 |
| G1A G6A A70G C71U | -0.115 |
| G1A C27U C46U C66U A70U C71U | -0.283 |
| G1A G6A A43C A69G C71U | -0.335 |
| G1A G6A A43C C46U C66A C71U | -0.26 |
| G1A A43C C66A C71U | -0.275 |
| G1A A43C A69G | -0.145 |
| G1A C27U A43C C46U C66U A70G C71U | -0.299 |
| G1A A43C | -0.119 |
| G1A C46U C66A A70U C71U | -0.171 |
| G1A C27U A43C C46U C66U A70G | -0.226 |
| G1A C27U A43C C46U C66U A70U | -0.173 |
| G1A G6A C27U A43C C46U A69G A70G C71U | -0.374 |
| G1A C46U C66A A70G C71U | -0.11 |

| Variant | yeast fitness (ln) |
| --- | --- |
| G1A G6A A43C C66U A70G | -0.213 |
| G1A G6A A43C C66U A70U | -0.374 |
| G1A C27U A43C C66U A69G C71U | -0.343 |
| G1A A43C C46U C66U A69G A70U C71U | -0.469 |
| G1A G6A C27U A43C C46U A69G C71U | -0.268 |
| G1A G6A A43C A70G C71U | -0.27 |
| G1A A43C C66A A70G C71U | -0.164 |
| G1A C66U A70G C71U | -0.287 |
| G1A G6A A43C C46U C66U A69G A70G C71U | -0.274 |
| G1A A43C C66A A69G A70G C71U | -0.249 |
| G1A G6A A43C C46U A70U | -0.206 |
| G1A G6A A43C C46U A70G | -0.188 |
| G1A C27U | -0.105 |
| G1A C27U A43C C46U C66A A69G A70U C71U | -0.415 |
| G1A C27U C46U C66U A69G C71U | -0.311 |
| G1A C27U A43C C66U A69G A70G | -0.295 |
| G1A C27U A43C C66U A69G A70U | -0.325 |
| G1A A43C C46U C66A A70G | -0.113 |
| G1A A43C C46U C66A A70U | -0.082 |
| G1A A43C C46U A69G | -0.261 |
| G1A G6A A43C A70U | -0.221 |
| G1A G6A A43C A70G | -0.12 |
| G1A A43C C46U C66A A69G A70G | -0.169 |
| G1A A43C C46U C66A A69G A70U | -0.113 |

| Variant | yeast fitness (ln) |
| --- | --- |
| G1A A43C C66A A69G A70U C71U | -0.257 |
| G1A G6A A43C C46U C66U | -0.295 |
| G1A C46U C66U A70U | -0.201 |
| G1A C46U C66U A70G | -0.104 |
| G1A C46U C66U A69G | -0.202 |
| G1A C66U A69G A70G | -0.176 |
| G1A C66U A69G A70U | -0.174 |
| G1A G6A C27U A43C | -0.204 |
| G1A G6A A43C C46U C66U A69G C71U | -0.252 |
| G1A G6A A43C C66U | -0.195 |
| G1A A43C A69G A70G C71U | -0.353 |
| G1A C27U C46U C71U | -0.0338 |
| G1A G6A A43C C46U C66U A69G A70U C71U | -0.4 |
| G1A C27U A43C C46U C66U A69G C71U | -0.361 |
| G1A C27U A70G C71U | -0.11 |
| G1A G6A A43C C46U C66A A70U C71U | -0.171 |
| G1A A69G A70U | -0.0407 |
| G1A A69G A70G | -0.137 |
| G1A C27U C66U A70G C71U | -0.225 |
| G1A G6A C27U A43C A69G C71U | -0.598 |
| G1A C27U A43C A69G A70G C71U | -0.299 |
| G1A G6A A43C A70U C71U | -0.218 |
| G1A A43C C46U C66U A70G | -0.1 |
